Consider eleven compounds from ChEMBL document CHEMBL1687852, “Steroids with aromatic A-rings from the Hainan soft coral Dendronephthya studeri Ridley” (J Nat Prod, 2011).

Type in all cases: functional, cell-based
One test deals with HL-60. The test is described as follows: Cytotoxicity against human HL60 at 20 ug/ml by MTT assay. A digest of the protocol: (§1)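 Growth of the tumour cell lines was tested with compound at concentrations up to 20 μg/mL. The lines were human lung adenocarcinoma A549, BEL-7402, human promyelocytic leukaemia HL-60 and murine lymphocytic leukaemia P388.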
(Tetrazolium assays rely on reduction of a dye to a coloured formazan, in cell work by metabolically active cells.)

In another test the test system is P388. The experiment in a line: Cytotoxicity against mouse P388 at 20 ug/ml by MTT assay. A digest of the protocol:
as §1

A further test has as its system A549. The experiment in a line: Cytotoxicity against human A549 at 20 ug/ml by SRB assay. The essentials: as §1
Background: In SRB staining, fixed cells bind dye roughly in proportion to their protein.

Test [1] concerns Bel-7402. The experiment in a line: Cytotoxicity against human Bel7402 at 20 ug/ml by MTT assay. The essentials:
as §1

In test [2] the test system is Bel-7402. The experiment in a line: Cytotoxicity against human Bel7402 by MTT assay.

Activity calls are given as the source filed them. The rule behind the calls is not given here.

For `C=C(CC[C@@H](C)[C@H]1CC[C@H]2[C@@H]3CCc4cc(O)ccc4[C@H]3CC[C@]12C)C(C)C`, the outcome in the test on HL-60, in the test on P388, in the test with A549 and in the test with Bel-7402 [1] was inactive.

For `CC(C)C/C=C/[C@@H](C)[C@H]1CC[C@H]2[C@@H]3CCC4=CC(=O)C=C[C@]4(C)[C@H]3CC[C@]12C`, the result in the test with HL-60, with P388, in the test on A549 and with Bel-7402 [1] was inactive.

In the case of `CC(C)/C=C/[C@@H](C)[C@H]1CC[C@H]2[C@@H]3CCC4=CC(=O)C=C[C@]4(C)[C@H]3CC[C@]12C`, the result with HL-60, with P388, with A549 and in the test on Bel-7402 [1] was inactive.

Regarding `CC(C)CCC[C@@H](C)[C@H]1CC[C@H]2[C@@H]3CCc4cc(O)ccc4[C@H]3CC[C@]12C`, the outcome in the test on HL-60, in the test on P388, with A549 and with Bel-7402 [1] was inactive.

Consider `CC1CC1/C=C/[C@@H](C)[C@H]1CC[C@H]2[C@@H]3CCc4cc(O)ccc4[C@H]3CC[C@]12C` (stereo partly specified), for which the outcome with HL-60, in the test with P388, in the test with A549 and with Bel-7402 [1] was inactive.

Turning to `C=C(CC[C@@H](C)[C@H]1CC[C@H]2[C@@H]3CCC4=CC(=O)C=C[C@]4(C)[C@H]3CC[C@]12C)C(C)C`, the result in the test with HL-60, with P388, with A549 and in the test with Bel-7402 [1] was inactive.

As to `CC(C)[C@H](C)/C=C/[C@@H](C)[C@H]1CC[C@H]2[C@@H]3CCc4cc(O)ccc4[C@H]3CC[C@]12C`, the outcome in the test with HL-60, in the test on P388, in the test with A549 and in the test on Bel-7402 [1] was inactive.

Regarding `CC(C)[C@@H](C)/C=C/[C@@H](C)[C@H]1CC[C@H]2[C@@H]3CCc4cc(O)ccc4[C@H]3CC[C@]12C`, the result in the test with HL-60, in the test on P388, in the test with A549 and in the test with Bel-7402 [1] was inactive.

`COC(=O)[C@H](CCCC(C)C)[C@H]1CC[C@H]2[C@@H]3CC[C@H]4CC(=O)C=C[C@]4(C)[C@H]3CC[C@]12C`: the outcome with Bel-7402 [2] was Active.

`CC(C)C/C=C/[C@@H](C)[C@H]1CC[C@H]2[C@@H]3CCc4cc(O)ccc4[C@H]3CC[C@]12C`: the outcome in the test on HL-60, with P388, in the test with A549 and in the test on Bel-7402 [1] was inactive.

As to `CC(C)/C=C/[C@@H](C)[C@H]1CC[C@H]2[C@@H]3CCc4cc(O)ccc4[C@H]3CC[C@]12C`, the result in the test on HL-60, in the test with P388, in the test on A549 and in the test with Bel-7402 [1] was inactive.
